From BindingDB's records for doi:10.1021/jm0009538 (Paris-Sud University, 2000)

Target: 5-hydroxytryptamine receptor 4 (Homo sapiens, UniProt Q13639)
Test: Concentration required to produce half-maximal response against 5-hydroxytryptamine receptor in the presence of 10 nM compound in isolated human atrial myocytes
Outline: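 Whole-cell patch clamp on enzymatically dissociated human atrial myocytes, room temperature (19–25 °C); Cs-based internal, pCa 8.5; I_Ca at 0 mV every 8 s, peak minus current at end of 400-ms pulse.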

Chain of 5-hydroxytryptamine receptor 4 (Q13639 whole entry): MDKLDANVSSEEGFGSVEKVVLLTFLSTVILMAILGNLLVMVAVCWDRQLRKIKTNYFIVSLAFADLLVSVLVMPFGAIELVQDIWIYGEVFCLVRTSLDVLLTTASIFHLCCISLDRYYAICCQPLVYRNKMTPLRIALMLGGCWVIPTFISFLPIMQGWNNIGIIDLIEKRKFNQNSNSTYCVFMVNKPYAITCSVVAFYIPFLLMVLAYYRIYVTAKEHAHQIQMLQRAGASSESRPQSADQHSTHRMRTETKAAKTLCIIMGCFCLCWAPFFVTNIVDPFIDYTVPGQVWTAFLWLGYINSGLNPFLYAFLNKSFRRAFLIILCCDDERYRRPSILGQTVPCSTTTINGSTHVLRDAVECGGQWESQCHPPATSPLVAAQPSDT

EC50: 66 nM
SMILES: COc1cc(N)c(Cl)cc1C(=O)OCCN1CCN(c2ncccn2)CC1 [4-Amino-5-chloro-2-methoxy-benzoic acid 2-(4-pyrimidin-2-yl-piperazin-1-yl)-ethyl ester]
